# Test results published in ChEMBL document CHEMBL3124905, “Isothiocoumarin-3-carboxylic acid derivatives: synthesis, anticancer and antitrypanosomal activity evaluation” (Eur J Med Chem, 2014).
# Calls of active or inactive are those of the source. The calls are words filed in the database; no cut-off is given here.
# Experiments:
# Type in all cases: functional
# SNB- = assay: Growth inhibition of human SNB cells after 48 hrs by SRB assay
# Method in brief: (§1)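 NCI five-dose assay against the ~60-cell-line panel (nine cancer types). Tenfold dilutions from 10−4 to 10−8 M were used with continuous 48-h exposure and SRB absorbance readout. Percent growth was computed from time-zero, control and treated absorbances. GI50 is the concentration giving 50% lower net protein increase than controls. Values not reached are reported as beyond the tested range.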
# OVCAR-3 = assay: Growth inhibition of human OVCAR3 cells after 48 hrs by SRB assay; method in brief: as §1
# UACC-62 = assay: Growth inhibition of human UACC62 cells after 48 hrs by SRB assay
# Method in brief: (§2)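 NCI ~60-cell-line five-dose screen. Cells were preincubated 24-48 h, then given compound at 10-fold dilutions from 10^-4 to 10^-8 M with 48 h continuous exposure. SRB protein stain was read by absorbance at time zero, in untreated control and with drug. GI50 was derived from [(Ti-Tz)/(C-Tz)]x100=50, TGI from Ti=Tz, and LC50 from [(Ti-Tz)/Tz]x100=-50.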
# U-251 = assay: Growth inhibition of human U251 cells after 48 hrs by SRB assay; method in brief: as §2
# NCI/ADR-RES = assay: Growth inhibition of human NCI/ADR-RES cells after 48 hrs by SRB assay; method in brief: as §1
# KM12 = assay: Growth inhibition of human KM12 cells after 48 hrs by SRB assay; method in brief: as §1
# OVCAR-4 = assay: Growth inhibition of human OVCAR4 cells after 48 hrs by SRB assay; method in brief: as §1
# CCRF-CEM = assay: Growth inhibition of human CCRF-CEM cells after 48 hrs by SRB assay; method in brief: as §1
# HOP-62 = assay: Growth inhibition of human HOP62 cells after 48 hrs by SRB assay; method in brief: as §1
# Hs-578T = assay: Growth inhibition of human Hs 578T cells after 48 hrs by SRB assay; method in brief: as §1
# OVCAR-5 = assay: Growth inhibition of human OVCAR5 cells after 48 hrs by SRB assay; method in brief: as §1
# BT-549 = assay: Growth inhibition of human BT549 cells after 48 hrs by SRB assay; method in brief: as §1
# SF-268 = assay: Anticancer activity against human SF268 cells assessed as cell growth at 100 uM after 48 hrs by SRB assay; settings: SF-268, 48 h, read-out: Activity
# Method in brief: (§3)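 NCI one-dose primary screen on a three-line panel (breast MCF7, lung NCI-H460, CNS SF-268). Cells were inoculated and preincubated 24–48 h, then exposed to a single concentration of 10−4 M for 48 h. The endpoint was sulforhodamine B protein staining, and results are expressed as percent growth relative to untreated control cells. Negative values denote cytotoxicity.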
# MOLT-4 = assay: Growth inhibition of human MOLT4 cells after 48 hrs by SRB assay; method in brief: as §1
# NCI-H460 [1] = assay: Anticancer activity against human NCI-H460 cells assessed as cell growth at 100 uM after 48 hrs by SRB assay; settings: NCI-H460, 48 h, read-out: Activity; method in brief: as §3
# LOX IMVI = assay: Growth inhibition of human LOXIMVI cells after 48 hrs by SRB assay; method in brief: as §1
# HOP-92 = assay: Growth inhibition of human HOP92 cells after 48 hrs by SRB assay; method in brief: as §1
# 786-0 [2] = assay: Growth inhibition of human 786-0 cells after 48 hrs by SRB assay; method in brief: as §1
# UACC-257 = assay: Growth inhibition of human UACC257 cells after 48 hrs by SRB assay; method in brief: as §2
# SR = assay: Growth inhibition of human SR cells after 48 hrs by SRB assay; method in brief: as §2
# OVCAR-8 = assay: Growth inhibition of human OVCAR8 cells after 48 hrs by SRB assay; method in brief: as §1
# NCI-H522 = assay: Growth inhibition of human NCI-H522 cells after 48 hrs by SRB assay; method in brief: as §1
# ACHN = assay: Growth inhibition of human ACHN cells after 48 hrs by SRB assay; method in brief: as §1
# RPMI18226 = assay: Growth inhibition of human […] cells after 48 hrs by SRB assay; method in brief: as §1
# SK-MEL-5 = assay: Growth inhibition of human SK-MEL-5 cells after 48 hrs by SRB assay; method in brief: as §1
# CAKI-1 = assay: Growth inhibition of human CAKI-1 cells after 48 hrs by SRB assay; method in brief: as §1
# NCI-H460 [3] = assay: Growth inhibition of human NCI-H460 cells after 48 hrs by SRB assay; method in brief: as §1
# A549 = assay: Growth inhibition of human A549/ATCC cells after 48 hrs by SRB assay; method in brief: as §1
# TK-10 = assay: Growth inhibition of human TK10 cells after 48 hrs by SRB assay; method in brief: as §2
# SNB-75 = assay: Growth inhibition of human SNB75 cells after 48 hrs by SRB assay; method in brief: as §1
# M14 = assay: Growth inhibition of human M14 cells after 48 hrs by SRB assay; method in brief: as §1
# SF-539 = assay: Growth inhibition of human SF539 cells after 48 hrs by SRB assay; method in brief: as §1
# UO-31 = assay: Growth inhibition of human UO31 cells after 48 hrs by SRB assay; method in brief: as §2
# HCC 2998 = assay: Growth inhibition of human HCC2998 cells after 48 hrs by SRB assay; method in brief: as §1
# MDA-MB-435 = assay: Growth inhibition of human MDA-MB-435 cells after 48 hrs by SRB assay; method in brief: as §1
# SF-295 = assay: Growth inhibition of human SF295 cells after 48 hrs by SRB assay; method in brief: as §1
# 786-0 [4] = assay: Growth inhibition of human 786-O cells after 48 hrs by SRB assay; method in brief: as §1
# RXF 393 = assay: Growth inhibition of human RXF393 cells after 48 hrs by SRB assay; method in brief: as §1
# HCT-116 = assay: Growth inhibition of human HCT116 cells after 48 hrs by SRB assay; method in brief: as §1
# NCI-H322M = assay: Growth inhibition of human NCI-H322M cells after 48 hrs by SRB assay; method in brief: as §1
# NCI-H23 = assay: Growth inhibition of human NCI-H23 cells after 48 hrs by SRB assay; method in brief: as §1
# EKVX = assay: Growth inhibition of human EKVX cells after 48 hrs by SRB assay; method in brief: as §1
# PC-3 = assay: Growth inhibition of human PC3 cells after 48 hrs by SRB assay; method in brief: as §1
# MDA-MB-231 = assay: Growth inhibition of human MDA-MB-231/ATCC cells after 48 hrs by SRB assay; method in brief: as §1
# HOP69 = assay: Growth inhibition of human […] cells after 48 hrs by SRB assay; method in brief: as §1
# MCF7 = assay: Anticancer activity against human MCF7 cells assessed as cell growth at 100 uM after 48 hrs by SRB assay; settings: MCF7, 48 h, read-out: Activity; method in brief: as §3
# Malme-3M = assay: Growth inhibition of human MALME-3M cells after 48 hrs by SRB assay; method in brief: as §1
compound,measurement,setting,value
COc1ccc2cc(C(=O)Nc3nccs3)sc(=O)c2c1OC,pGI50,SNB-,inactive
same,pTGI,SNB-,inactive
same,pGI50,OVCAR-3,inactive
same,pTGI,OVCAR-3,inactive
same,pGI50,UACC-62,inactive
same,pTGI,UACC-62,inactive
same,pGI50,U-251,inactive
same,pTGI,U-251,inactive
same,pGI50,NCI/ADR-RES,inactive
same,pTGI,NCI/ADR-RES,inactive
same,pGI50,KM12,inactive
same,pTGI,KM12,inactive
same,pGI50,OVCAR-4,inactive
same,pTGI,OVCAR-4,inactive
same,pGI50,CCRF-CEM,inactive
same,pTGI,CCRF-CEM,inactive
same,pGI50,HOP-62,inactive
same,pTGI,HOP-62,inactive
same,pGI50,Hs-578T,inactive
same,pTGI,Hs-578T,inactive
same,pGI50,OVCAR-5,inactive
same,pTGI,OVCAR-5,inactive
same,pGI50,BT-549,inactive
same,pTGI,BT-549,inactive
same,growth at 100 µM,SF-268,98%
same,pGI50,MOLT-4,inactive
same,pTGI,MOLT-4,inactive
same,growth at 100 µM,NCI-H460 [1],94%
same,pGI50,LOX IMVI,inactive
same,pTGI,LOX IMVI,inactive
same,pGI50,HOP-92,inactive
same,pTGI,HOP-92,inactive
same,pGI50,786-0 [2],inactive
same,pTGI,786-0 [2],inactive
same,pGI50,UACC-257,inactive
same,pTGI,UACC-257,inactive
same,pGI50,SR,inactive
same,pTGI,SR,inactive
same,pGI50,OVCAR-8,inactive
same,pTGI,OVCAR-8,inactive
same,pGI50,NCI-H522,inactive
same,pTGI,NCI-H522,inactive
same,pGI50,ACHN,inactive
same,pTGI,ACHN,inactive
same,pGI50,RPMI18226,inactive
same,pTGI,RPMI18226,inactive
same,pGI50,SK-MEL-5,inactive
same,pTGI,SK-MEL-5,inactive
same,pGI50,CAKI-1,inactive
same,pTGI,CAKI-1,inactive
same,pGI50,NCI-H460 [3],inactive
same,pTGI,NCI-H460 [3],inactive
same,pGI50,A549,inactive
same,pTGI,A549,inactive
same,pGI50,TK-10,inactive
same,pTGI,TK-10,inactive
same,pGI50,SNB-75,inactive
same,pTGI,SNB-75,inactive
same,pGI50,M14,inactive
same,pTGI,M14,inactive
same,pGI50,SF-539,inactive
same,pTGI,SF-539,inactive
same,pGI50,UO-31,inactive
same,pTGI,UO-31,inactive
same,pGI50,HCC 2998,inactive
same,pTGI,HCC 2998,inactive
same,pGI50,MDA-MB-435,inactive
same,pTGI,MDA-MB-435,inactive
same,pGI50,SF-295,inactive
same,pTGI,SF-295,inactive
same,pGI50,786-0 [4],inactive
same,pTGI,786-0 [4],inactive
same,pGI50,RXF 393,inactive
same,pTGI,RXF 393,inactive
same,pGI50,HCT-116,inactive
same,pTGI,HCT-116,inactive
same,pGI50,NCI-H322M,inactive
same,pTGI,NCI-H322M,inactive
same,pGI50,NCI-H23,inactive
same,pTGI,NCI-H23,inactive
same,pGI50,EKVX,inactive
same,pTGI,EKVX,inactive
same,pGI50,PC-3,inactive
same,pTGI,PC-3,inactive
same,pGI50,MDA-MB-231,inactive
same,pTGI,MDA-MB-231,inactive
same,pGI50,HOP69,inactive
same,pTGI,HOP69,inactive
same,growth at 100 µM,MCF7,95%
same,pGI50,Malme-3M,inactive
same,pTGI,Malme-3M,inactive
